How the values were obtained:
Assay type in all cases: functional
HL-60(TB) = experiment: Cytotoxicity against human HL-60(TB) cells at 10^-8 M after 48 hrs by SRB assay; conditions: HL-60, 48 h, read-out: GI
In short: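 NCI 60-human-tumour-cell-line screen run over a 5-log dose range (100, 10, 1, 0.1 and 0.01 µM). Cells were exposed to drug for 48 h. Growth was estimated by sulforhodamine B protein staining. Values are percent growth inhibition at each concentration, relative to untreated control cells.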

786-0 = experiment: Cytotoxicity against human 786-0 cells at 10^-7 M after 48 hrs by SRB assay; conditions: 786-0, 48 h, read-out: GI
SK-MEL-28 = experiment: Cytotoxicity against human SK-MEL-28 cells at 10^-7 M after 48 hrs by SRB assay; conditions: SK-MEL-28, 48 h, read-out: GI
[1] = Cytotoxicity against human EKVX cells at 10^-8 M after 48 hrs by SRB assay; conditions: read-out: GI
MOLT-4 = experiment: Cytotoxicity against human MOLT4 cells at 10^-8 M after 48 hrs by SRB assay; conditions: MOLT-4, 48 h, read-out: GI
A549 [2] = experiment: Cytotoxicity against human A549 cells after 48 hrs by SRB assay; conditions: A549, 48 h
SK-MEL-5 = experiment: Cytotoxicity against human SK-MEL-5 cells at 10^-7 M after 48 hrs by SRB assay; conditions: SK-MEL-5, 48 h, read-out: GI
COLO 205 [3] = experiment: Cytotoxicity against human COLO205 cells at 10^-8 M after 48 hrs by SRB assay; conditions: COLO 205, 48 h, read-out: GI
HT-29 = experiment: Cytotoxicity against human HT-29 cells at 10^-7 M after 48 hrs by SRB assay; conditions: HT-29, 48 h, read-out: GI
MDA-MB-231 = experiment: Cytotoxicity against human MDA-MB-231 cells at 10^-7 M after 48 hrs by SRB assay; conditions: MDA-MB-231, 48 h, read-out: GI
K562 [4] = experiment: Cytotoxicity against human K562 cells at 10^-5 M after 48 hrs by SRB assay; conditions: K562, 48 h, read-out: GI
[5] = Cytotoxicity against human Hs578T cells at 10^-8 M after 48 hrs by SRB assay; conditions: Hs-578T, read-out: GI
SK-MEL-2 = experiment: Cytotoxicity against human SK-MEL-2 cells at 10^-8 M after 48 hrs by SRB assay; conditions: SK-MEL-2, 48 h, read-out: GI
CCRF-CEM = experiment: Cytotoxicity against human CCRF-CEM cells at 10^-7 M after 48 hrs by SRB assay; conditions: read-out: GI
IGROV-1 [6] = experiment: Cytotoxicity against human IGROV1 cells at 10^-7 M after 48 hrs by SRB assay; conditions: IGROV-1, 48 h, read-out: GI
SF-268 = experiment: Cytotoxicity against human SF268 cells at 10^-8 M after 48 hrs by SRB assay; conditions: SF-268, 48 h, read-out: GI
T47D = experiment: Cytotoxicity against human T47D cells at 10^-8 M after 48 hrs by SRB assay; conditions: read-out: GI
HOP-92 = experiment: Cytotoxicity against human HOP92 cells at 10^-7 M after 48 hrs by SRB assay; conditions: HOP-92, 48 h, read-out: GI
K562 [7] = experiment: Cytotoxicity against human K562 cells at 10^-7 M after 48 hrs by SRB assay; conditions: K562, 48 h, read-out: GI
SR [8] = experiment: Cytotoxicity against human SR cells at 10^-6 M after 48 hrs by SRB assay; conditions: read-out: GI
[9] = Cytotoxicity against human UACC257 cells at 10^-7 M after 48 hrs by SRB assay; conditions: UACC-257, 48 h, read-out: GI
K562 [10] = experiment: Cytotoxicity against human K562 cells at 10^-8 M after 48 hrs by SRB assay; conditions: K562, 48 h, read-out: GI
LOX IMVI = experiment: Cytotoxicity against human LOXIMVI cells at 10^-7 M after 48 hrs by SRB assay; conditions: read-out: GI
COLO 205 [11] = experiment: Cytotoxicity against human COLO205 cells at 10^-7 M after 48 hrs by SRB assay; conditions: COLO 205, 48 h, read-out: GI
IGROV-1 [12] = experiment: Cytotoxicity against human IGROV1 cells at 10^-8 M after 48 hrs by SRB assay; conditions: IGROV-1, 48 h, read-out: GI
UACC-62 [13] = experiment: Cytotoxicity against human UACC62 cells at 10^-8 M after 48 hrs by SRB assay; conditions: UACC-62, 48 h, read-out: GI
DU-145 [14] = experiment: Cytotoxicity against human DU145 cells at 10^-7 M after 48 hrs by SRB assay; conditions: DU-145, 48 h, read-out: GI
UACC-62 [15] = experiment: Cytotoxicity against human UACC62 cells at 10^-7 M after 48 hrs by SRB assay; conditions: UACC-62, 48 h, read-out: GI
ACHN = experiment: Cytotoxicity against human ACHN cells at 10^-7 M after 48 hrs by SRB assay; conditions: read-out: GI
SR [16] = experiment: Cytotoxicity against human SR cells at 10^-8 M after 48 hrs by SRB assay; conditions: read-out: GI
BT-549 = experiment: Cytotoxicity against human BT549 cells at 10^-7 M after 48 hrs by SRB assay; conditions: BT-549, 48 h, read-out: GI
OVCAR-8 = experiment: Cytotoxicity against human OVCAR8 cells after 48 hrs by SRB assay; conditions: OVCAR-8, 48 h
[17] = Cytotoxicity against human UO31 cells at 10^-5 M after 48 hrs by SRB assay; conditions: UO-31, 48 h, read-out: GI
SNB-19 = experiment: Cytotoxicity against human SNB19 cells at 10^-7 M after 48 hrs by SRB assay; conditions: SNB-19, 48 h, read-out: GI
A549 [18] = experiment: Cytotoxicity against human A549 cells at 10^-7 M after 48 hrs by SRB assay; conditions: A549, 48 h, read-out: GI
NCI-H322M = experiment: Cytotoxicity against human NCI-H322M cells at 10^-8 M after 48 hrs by SRB assay; conditions: read-out: GI
DU-145 [19] = experiment: Cytotoxicity against human DU145 cells at 10^-8 M after 48 hrs by SRB assay; conditions: DU-145, 48 h, read-out: GI
Malme-3M = experiment: Cytotoxicity against human MALME-3M cells at 10^-5 M after 48 hrs by SRB assay; conditions: read-out: GI

With CCN(Cc1nc2cc(C(F)(F)F)ccc2nc1-c1ccccc1)c1ccc(OC)c(OC)c1 the inhibition of growth at 0.01 µM (HL-60(TB)) was < 40%, the inhibition of growth at 0.1 µM (786-0) was < 40% and the inhibition of growth at 0.1 µM (SK-MEL-28) was < 40%. For the same compound, the inhibition of growth at 0.01 µM [1] was < 40%, the inhibition of growth at 0.01 µM (MOLT-4) was < 40% and the GI50 (A549 [2]) was 0.372 µM. The inhibition of growth at 0.1 µM (SK-MEL-5) was < 40%, the inhibition of growth at 0.01 µM (COLO 205 [3]) was < 40% and the inhibition of growth at 0.1 µM (HT-29) was < 40%. For the same compound, the inhibition of growth at 0.1 µM (MDA-MB-231) was < 40%, the inhibition of growth at 10 µM (K562 [4]) was 62% and the inhibition of growth at 0.01 µM [5] was < 40%. The inhibition of growth at 0.01 µM (SK-MEL-2) was < 40%, the inhibition of growth at 0.1 µM (CCRF-CEM) was < 40% and the inhibition of growth at 0.1 µM (IGROV-1 [6]) was < 40%. For the same compound, the inhibition of growth at 0.01 µM (SF-268) was < 40%, the inhibition of growth at 0.01 µM (T47D) was < 40% and the inhibition of growth at 0.1 µM (HOP-92) was < 40%. For the same compound, the inhibition of growth at 0.1 µM (K562 [7]) was < 40%, the inhibition of growth at 1 µM (SR [8]) was < 40% and the inhibition of growth at 0.1 µM [9] was 67%. The inhibition of growth at 0.01 µM (K562 [10]) was < 40%, the inhibition of growth at 0.1 µM (LOX IMVI) was < 40% and the inhibition of growth at 0.1 µM (COLO 205 [11]) was < 40%. The inhibition of growth at 0.01 µM (IGROV-1 [12]) was < 40%, the inhibition of growth at 0.01 µM (UACC-62 [13]) was < 40% and the inhibition of growth at 0.1 µM (DU-145 [14]) was < 40%. For the same compound, the inhibition of growth at 0.1 µM (UACC-62 [15]) was < 40%, the inhibition of growth at 0.1 µM (ACHN) was < 40% and the inhibition of growth at 0.01 µM (SR [16]) was < 40%. The inhibition of growth at 0.1 µM (BT-549) was < 40%, the GI50 (OVCAR-8) was 1.51 µM and the inhibition of growth at 10 µM [17] was < 40%. For the same compound, the inhibition of growth at 0.1 µM (SNB-19) was < 40%, the inhibition of growth at 0.1 µM (A549 [18]) was 42% and the inhibition of growth at 0.01 µM (NCI-H322M) was < 40%. The inhibition of growth at 0.01 µM (DU-145 [19]) was < 40%.
With C#CCN(Cc1nc2cc(C(F)(F)F)ccc2nc1-c1ccccc1)c1ccc(C)cc1 the inhibition of growth at 10 µM (Malme-3M) was 41%.

— ChEMBL document CHEMBL3120154, “2-[N-Alkyl(R-phenyl)-aminomethyl]-3-phenyl-7-trifluoromethylquinoxalines as anticancer agents inhibitors of folate enzymes” (Eur J Med Chem, 2014)
